In publication PMC5517787 (International Journal for Parasitology: Drugs and Drug …, 2017):
Several values for one entry are separate records, joined by “and”; a condition that tells them apart may be missing. Equal values may be shown once. Read-outs that look alike come from different tables or passages of the source. Marks after values point to notes of the source that are not given here.

Columns and labels:
[1] = system: Haemonchus contortus exsheathed third-stage larvae (xL3s); experiment: Whole-organism xL3 motility assay; assay type: cell-based; conditions: for IC50: Haemonchus contortus
[2] = system: Haemonchus contortus fourth-stage larvae (L4s); experiment: L4 motility assay; assay type: cell-based
[3] = system: mammary epithelial cell line (MCF10A); experiment: cells; assay type: cell-based; conditions: for IC50 / inhibition at 100 µM: Homo sapiens, MCF-10A; for IC50: 48 h, read-out: MCF10A cells IC50; for inhibition at 100 µM: read-out: MCF10A cells % inhibition at 100 μM; for Selectivity index (SI) H. contortus L4 (72 h) / Selectivity index (SI) H. contortus L4 development (7 days) / Selectivity index (SI) H. contortus xL3 (72 h): highest value of IC50 range; for selectivity index (SI) for parasitic larvae of H. contortus, range: range over xL3, L4 motility and L4 development
[4] = system: adult female and male Brugia malayi; conditions: ref Storey et al., 2014, cited from earlier work
[5] = system: microfilariae of Brugia malayi; conditions: read-out: motility IC50, B. malayi microfilariae; ref Storey et al., 2014; cited from earlier work
[6] = system: microfilariae of Dirofilaria immitis; conditions: read-out: motility IC50, D. immitis microfilariae; cited from earlier work
T. muris L1s = experiment: Whipworm L1 in vitro assay; assay type: cell-based, Trichuris muris
In short: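 Forty T. muris L1s per well in 100 μl RPMI-1640 with amphotericin B (12.5 μg/ml), penicillin (500 U/ml) and streptomycin (500 μg/ml). Test compound at 100 μM in duplicate; levamisole (100 μM) as positive control. Held 24 h at 37 °C, 5% CO2. Total L1s counted, then larvae stimulated with 100 μl hot water and motile L1s counted.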

[7] = system: microfilariae of Dirofilaria immitis; experiment: microbe, parasite or virus in culture; assay type: cell-based; conditions: for IC50: Dirofilaria immitis, read-out: motility IC50, D. immitis microfilariae
[8] = system: adult female and male Brugia malayi; experiment: Adult motility assay; assay type: cell-based; conditions: for IC50: Brugia malayi
[9] = system: microfilariae of Brugia malayi; experiment: Microfilariae motility assay; assay type: cell-based; conditions: 72 h, read-out: motility IC50, B. malayi microfilariae
In short: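 Individual gravid B. malayi females in RPMI-1640 with gentamycin (10 μg/ml) and amphotericin B (2.5 μg/ml). Two-fold test-compound dilutions from 100 to 0.97 μM in duplicate; RPMI* with 1% DMSO as negative control. Incubated at 37 °C, 5% CO2. At 72 h, about 100 released microfilariae moved to 96-well plates and filmed for 30 s on the Worminator. Run three times; IC50 from a four-parameter variable-slope fit.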

adult A. ceylanicum = experiment: Adult hookworm in vitro assay; assay type: cell-based, Ancylostoma ceylanicum; conditions: for killing of adult A. ceylanicum: 50 μM, 72 h
In short: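 Adult worms taken from small intestines of hamsters orally infected with 150 A. ceylanicum L3s three weeks earlier. Three worms per well, 2 wells per compound, in HBSS with 10% foetal calf serum, amphotericin B (25 μg/ml), penicillin (100 U/ml) and streptomycin (100 μg/ml). Test compound at 50 μM; levamisole (50 μM) as positive control. Held 72 h at 37 °C, 5% CO2, then condition assessed microscopically.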

[10] = 24 h, read-out: xL3 motility IC50
[11] = 48 h, read-out: xL3 motility IC50
[12] = 72 h, read-out: xL3 motility IC50
[13] = 24 h, read-out: L4 motility IC50
[14] = 48 h, read-out: L4 motility IC50
[15] = 72 h, read-out: L4 motility IC50
[16] = IC50 MCF10A / IC50 nematode, estimated IC50 range

Row | Compound | IC50 [1, 10] [nM] | IC50 [1, 11] [nM] | IC50 [1, 12] [nM] | IC50 [2, 13] [nM] | IC50 [2, 14] [nM] | IC50 [2, 15] [nM] | IC50 [3] [nM] | inhibition at 100 µM [3] [%] | Selectivity index (SI) H. contortus L4 (72 h) ([3]; IC50 MCF10A / IC50 nematode) | Selectivity index (SI) H. contortus L4 development (7 days) ([3]; IC50 MCF10A / IC50 nematode) | selectivity index (SI) for parasitic larvae of H. contortus, range [3] | Selectivity index (SI) H. contortus xL3 (72 h) ([3]; IC50 MCF10A / IC50 nematode) | IC50 [6] [nM] | killing of adult A. ceylanicum (adult A. ceylanicum) | also measured
1 | C[C@](C#N)(COc1cc(C#N)ccc1C(F)(F)F)NC(=O)c1ccc(SC(F)(F)F)cc1 [Monepantel, monepantel] | 480 ± 230 | 260 ± 150 | 160 ± 80 | 760 ± 290 | 340 ± 180 | 370 ± 320 | 24900 ± 11800 | 0.1 ± 0.05 | 67.4 | 332.4 | 67–332 | – | – | – | –
2 | CO/N=C1\C[C@]2(C[C@@H]3C[C@@H](C/C=C(\C)C[C@@H](C)/C=C/C=C4\CO[C@@H]5[C@H](O)C(C)=C[C@@H](C(=O)O3)[C@]45O)O2)O[C@H](/C(C)=C/C(C)C)[C@H]1C [Moxidectin, moxidectin] | 190 ± 30 | 970 ± 840 | 80 ± 40 | 70 ± 40 | 50 ± 20 | 20 ± 10 | < 6000 | 0.05 ± 0.01 | 300 | 1.7 | 2 to 300 | 75 | 9300 | – | comparison value for motility of adult B. malayi ([4]; 24 h): 1.3 µM; comparison value for motility of adult B. malayi ([4]; 48 h): 2.9 µM; IC50 [5]: ~6000 nM
3 | O=C(Nc1ccc(Cl)cc1)N1CCCC1c1nc(-c2ccccc2)no1 (stereo not shown) [SN00797439, N-(4-chlorophenyl)-2-(3-phenyl-1,2,4-oxadiazol-5-yl)-1-pyrrolidinecarboxamide] | 3460 ± 820 | 10100 ± 2060 | 5930 ± 1380 | 6250 to 12500 | 780 to 1500 | 310 to 780 | 50000 to 100000 | 6.2 ± 0.66 | 128.2 ^b | 9.1 | 9–128 | 16.9 | – | killed | T. muris L1s dead (T. muris L1s; 100 μM, 24 h): > 90% and 90.1%; IC50 (T. muris L1s; Trichuris muris, read-out: IC50 on first-stage larvae of T. muris (abstract)): 3000 to 50000 nM; xL3 phenotype ([1]; 20 μM): “coiled” xL3 phenotype; reduction of xL3 motility ([1]; 20 μM, 72 h, primary and confirmatory screens): ≥ 70%; IC50 ([1]; read-out: xL3 IC50 (abstract summary)): 3460 to 5930 nM; concentration giving complete inhibition of microfilariae motility [7]: 100 µM; IC50 ([7]; 24 h): ~50000 nM; IC50 ([7]; 48 h): ~50000 nM; IC50 ([2]; read-out: L4 motility IC50 (abstract summary)): 310 to 12500 nM; concentration at which movement of female and male adults ceased ([8]; 24 h): 100 µM; concentration at which movement of female and male adults ceased ([8]; 48 h): 50 µM; IC50 ([8]; 24 h, read-out: motility IC50, B. malayi adult female): 25000 to 50000 nM; IC50 ([8]; 24 h, read-out: motility IC50, B. malayi adult male): 25000 to 50000 nM; IC50 [9]: ~3000 nM; Selectivity index (SI) D. immitis mff (48 h) [3]: 2 ^b; Selectivity index (SI) B. malayi adult females [3, 16]: 2 ^b; Selectivity index (SI) B. malayi adult males [3, 16]: 2 ^b; kill of adults of A. ceylanicum (abstract) (adult A. ceylanicum): > 90%
4 | c1ccc([C@H]2CN3CCSC3=N2)cc1 [levamisole, reference compound] | – | – | – | – | – | – | – | – | – | – | – | – | – | killed | killing of T. muris L1s (T. muris L1s; 100 μM, 24 h): killed
5 | ivermectin | – | – | – | – | – | – | – | – | – | – | – | – | 43000 | – | –
